Laboratory results reported in ChEMBL document CHEMBL4813982, “Novel pyrazolo[4,3-d]pyrimidine microtubule targeting agents (MTAs): Synthesis, structure-activity relationship, in vitro and in vivo evaluation as antitumor agents” (Bioorg Med Chem Lett, 2021).
Activity calls are given as the source filed them. No cut-off for these calls is given here.

Tests used:
MCF7 [1] = assay: Potency index, ratio of EC50 of paclitaxel to EC50 of compound for antiproliferative activity against human MCF7 cells; assay type: functional
M14 = assay: Growth inhibition of human M14 cells incubated for 48 hrs by sulforhodamine B assay; assay type: functional
Tubulin (Homo sapiens) = Tubulin (Homo sapiens) (UniProt P68371+Q9H4B7+P0DPH7+P68366+Q13509+Q71U36+P04350+Q3ZCM7+P07437+P68363+Q9BQE3+Q6PEY2+Q13885+Q9BVA1+Q9BUF5); assay: Inhibition of [3H]colchicine binding to tubulin (unknown origin) at 5 uM relative to control; assay type: protein-complex assay
SK-MEL-5 = assay: Growth inhibition of human SK-MEL-5 cells incubated for 48 hrs by sulforhodamine B assay; assay type: functional
U-251 = assay: Growth inhibition of human U-251 cells incubated for 48 hrs by sulforhodamine B assay; assay type: functional
SW-620 = assay: Growth inhibition of human SW-620 cells incubated for 48 hrs by sulforhodamine B assay; assay type: functional
HL-60(TB) = assay: Growth inhibition of human HL-60(TB) cells incubated for 48 hrs by sulforhodamine B assay; assay type: functional
SK-MEL-2 = assay: Growth inhibition of human SK-MEL-2 cells incubated for 48 hrs by sulforhodamine B assay; assay type: functional
COLO 205 = assay: Growth inhibition of human COLO 205 cells incubated for 48 hrs by sulforhodamine B assay; assay type: functional
HCT-29 = assay: Growth inhibition of […] incubated for 48 hrs by sulforhodamine B assay; assay type: functional
K562 = assay: Growth inhibition of human K562 cells incubated for 48 hrs by sulforhodamine B assay; assay type: functional
NCI-H522 = assay: Growth inhibition of human NCI-H522 cells incubated for 48 hrs by sulforhodamine B assay; assay type: functional
IGROV-1 = assay: Growth inhibition of human IGROV-1 cells incubated for 48 hrs by sulforhodamine B assay; assay type: functional
SF-539 = assay: Growth inhibition of human SF-539 cells incubated for 48 hrs by sulforhodamine B assay; assay type: functional
HOP-62 = assay: Growth inhibition of human HOP-62 cells incubated for 48 hrs by sulforhodamine B assay; assay type: functional
OVCAR-5 = assay: Growth inhibition of human OVCAR-5 cells incubated for 48 hrs by sulforhodamine B assay; assay type: functional
HOP-92 = assay: Growth inhibition of human HOP-92 cells incubated for 48 hrs by sulforhodamine B assay; assay type: functional
CCRF-CEM = assay: Growth inhibition of human CCRF-CEM cells incubated for 48 hrs by sulforhodamine B assay; assay type: functional
MCF7 [2] = assay: Antiproliferative activity against human MCF7 cells expressing TUBB3; assay type: functional, cell-based
MCF7 [3] = assay: Antitumor activity against human MCF7 cells expressing TUBB3 xenografted in athymic mouse assessed as reduction in tumor growth at 30 mg/kg administered twice in a week; assay type: functional, organism-based
In short: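 βIII-tubulin-overexpressing MCF-7 cells in Matrigel implanted into mammary fat pad #4 of 8-week-old female athymic mice. […] Tumor volumes measured over time and analysed by two-way repeated-measures ANOVA. Body weight change at day 41 analysed by one-way ANOVA. n = 7 control, 8 per treated group.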

SF-295 = assay: Growth inhibition of human SF-295 cells incubated for 48 hrs by sulforhodamine B assay; assay type: functional
MDA-MB-231 = assay: Growth inhibition of human MDA-MB-231 cells incubated for 48 hrs by sulforhodamine B assay; assay type: functional
[4] = Toxicity in athymic mouse xenografted with human MCF7 cells expressing TUBB3 assessed as effect on body weight at 30 mg/kg administered twice in a week; assay type: organism-based; conditions: in vivo
In short: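 MCF-7 TUBB3 cells (10^7 in 100 uL Matrigel) implanted into mammary fat pad #4 of 8-week-old female athymic mice. Dosing was 30 mg/kg twice weekly. Body weight was expressed as percent change at day 41 versus starting weight and analysed by one-way ANOVA, n = 8.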

KM12 = assay: Growth inhibition of human KM12 cells incubated for 48 hrs by sulforhodamine B assay; assay type: functional
CAKI-1 = assay: Growth inhibition of human CAKI-1 cells incubated for 48 hrs by sulforhodamine B assay; assay type: functional
Malme-3M = assay: Growth inhibition of human Malme-3M cells incubated for 48 hrs by sulforhodamine B assay; assay type: functional
RXF 393 = assay: Growth inhibition of human RXF 393 cells incubated for 48 hrs by sulforhodamine B assay; assay type: functional
NCI-H23 = assay: Growth inhibition of human NCI-H23 cells incubated for 48 hrs by sulforhodamine B assay; assay type: functional
786-0 = assay: Growth inhibition of human 786-0 cells incubated for 48 hrs by sulforhodamine B assay; assay type: functional
SK-OV-3 = assay: Growth inhibition of human SK-OV-3 cells incubated for 48 hrs by sulforhodamine B assay; assay type: functional
[5] = Resistance ratio of IC50 for antiproliferative activity against human NCI/ADR-RES cells expressing Pgp to IC50 for antiproliferative activity against human OVCAR-8 cells; assay type: functional
In short: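 Resistance ratio: IC50 in Pgp-overexpressing NCI/ADR-RES cells divided by IC50 in parental OVCAR-8 cells.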

[6] = Resistance ratio of EC50 for antiproliferative activity against human MCF7 cells expressing TUBB3 to EC50 for antiproliferative activity against human MCF7 cells; assay type: functional
In short: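 Resistance ratio: EC50 in MCF-7 cells overexpressing βIII-tubulin divided by EC50 in parental wild-type MCF-7 cells.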

MCF7 [7] = assay: Potency index, ratio of EC50 of paclitaxel to EC50 of compound for antiproliferative activity against human MCF7 cells expressing TUBB3; assay type: functional
SNB-75 = assay: Growth inhibition of human SNB-75 cells incubated for 48 hrs by sulforhodamine B assay; assay type: functional
UACC-257 = assay: Growth inhibition of human UACC-257 cells incubated for 48 hrs by sulforhodamine B assay; assay type: functional
OVCAR-4 = assay: Growth inhibition of human OVCAR-4 cells incubated for 48 hrs by sulforhodamine B assay; assay type: functional
UACC-62 = assay: Growth inhibition of human UACC-62 cells incubated for 48 hrs by sulforhodamine B assay; assay type: functional
OVCAR-8 = assay: Antiproliferative activity against human OVCAR-8 cells; assay type: functional, cell-based
HCT-116 = assay: Growth inhibition of human HCT-116 cells incubated for 48 hrs by sulforhodamine B assay; assay type: functional
T47D = assay: Growth inhibition of human T47D cells incubated for 48 hrs by sulforhodamine B assay; assay type: functional
A549 = assay: Growth inhibition of human A549 cells incubated for 48 hrs by sulforhodamine B assay; assay type: functional
MCF7 [8] = assay: Antiproliferative activity against human MCF7 cells; assay type: functional, cell-based
SK-MEL-28 = assay: Growth inhibition of human SK-MEL-28 cells incubated for 48 hrs by sulforhodamine B assay; assay type: functional
ACHN = assay: Growth inhibition of human ACHN cells incubated for 48 hrs by sulforhodamine B assay; assay type: functional
NCI-H226 = assay: Growth inhibition of human NCI-H226 cells incubated for 48 hrs by sulforhodamine B assay; assay type: functional
EKVX = assay: Growth inhibition of human EKVX cells incubated for 48 hrs by sulforhodamine B assay; assay type: functional
UO-31 = assay: Growth inhibition of human UO-31 cells incubated for 48 hrs by sulforhodamine B assay; assay type: functional

Question: What does the source list for `COc1ccc(N(C)c2nc(Cl)nc3cnn(C)c23)cc1`?
Answer: Ratio EC50 (MCF7 [1]): 100; GI50 (M14): 10.6 nM; inhibition (Tubulin (Homo sapiens)): 94%; GI50 (SK-MEL-5): 14.6 nM; GI50 (U-251): 7.97 nM; GI50 (SW-620): 6.67 nM; GI50 (HL-60(TB)): 11.2 nM; GI50 (SK-MEL-2): 21 nM; GI50 (COLO 205): 9.78 nM; GI50 (HCT-29): 7.6 nM; GI50 (K562): 6.46 nM; GI50 (NCI-H522): 14.4 nM; GI50 (IGROV-1): 13.3 nM; GI50 (SF-539): 8.76 nM; GI50 (HOP-62): 15.4 nM; GI50 (OVCAR-5): 11.8 nM; GI50 (HOP-92): 16 nM; GI50 (CCRF-CEM): 9.96 nM; EC50 (MCF7 [2]): 3.3 nM; TGI (MCF7 [3]): Active; GI50 (SF-295): 11.4 nM; GI50 (MDA-MB-231): 14.3 nM; Activity [4]: Non-Toxic; GI50 (KM12): 10.8 nM; GI50 (CAKI-1): 15.7 nM; GI50 (Malme-3M): 12.1 nM; GI50 (RXF 393): 8.75 nM; GI50 (NCI-H23): 11.9 nM; GI50 (786-0): 13.2 nM; GI50 (SK-OV-3): 13.9 nM; Ratio IC50 [5]: 0.55; Ratio EC50 [6]: 1.1; Ratio EC50 (MCF7 [7]): 600; GI50 (SNB-75): 10.8 nM; GI50 (UACC-257): 22.7 nM; GI50 (OVCAR-4): 12.9 nM; GI50 (UACC-62): 15.9 nM; IC50 (OVCAR-8): 9 nM; GI50 (HCT-116): 9.07 nM; GI50 (T47D): 16.4 nM; GI50 (A549): 12.7 nM; EC50 (MCF7 [8]): 2 nM; GI50 (SK-MEL-28): 17 nM; GI50 (ACHN): 8.4 nM; GI50 (NCI-H226): 9.49 nM; GI50 (EKVX): 15.5 nM; GI50 (UO-31): 10 nM
